Screening results (PubChem)
Only some compounds are listed: those with a hit (about 1.3% of all), similar ones and a draw of the others.
RTF Ca sens act: increases calcium sensitivity of human cardiac regulated thin filaments. activation, % at 7.2 µM. hit rate 0.24% among 340,000. IANBD-labeled TnC RTF fluorescence at EC20 calcium; 0% EC20 calcium, 100% full calcium. P19429+P45379;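 active = activation above the mean over all tested compounds plus 3 SD, cut at about 30% in these data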;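 note: rise in fluorescence read as greater calcium sensitivity of cardiac thin filaments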
Keap1-Nrf2 PPI: Keap1-Nrf2 (human) interaction inhibition. Keap1 Kelch-Nrf2 peptide fluorescence polarization, 1536-well. inhibition, % at 9.4 µM. hit rate 0.15% among 340,000; in the data active = inhibition above about 12%;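 note: human Keap1 Kelch domain with fluorescein labeled Nrf2 9mer peptide probe; 0% = neutral control wells and 100% = peptide positive control; higher means more block of Keap1 binding to Nrf2 peptide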
Target sequence (Q14145 whole entry, looked up, the tested form may be a part): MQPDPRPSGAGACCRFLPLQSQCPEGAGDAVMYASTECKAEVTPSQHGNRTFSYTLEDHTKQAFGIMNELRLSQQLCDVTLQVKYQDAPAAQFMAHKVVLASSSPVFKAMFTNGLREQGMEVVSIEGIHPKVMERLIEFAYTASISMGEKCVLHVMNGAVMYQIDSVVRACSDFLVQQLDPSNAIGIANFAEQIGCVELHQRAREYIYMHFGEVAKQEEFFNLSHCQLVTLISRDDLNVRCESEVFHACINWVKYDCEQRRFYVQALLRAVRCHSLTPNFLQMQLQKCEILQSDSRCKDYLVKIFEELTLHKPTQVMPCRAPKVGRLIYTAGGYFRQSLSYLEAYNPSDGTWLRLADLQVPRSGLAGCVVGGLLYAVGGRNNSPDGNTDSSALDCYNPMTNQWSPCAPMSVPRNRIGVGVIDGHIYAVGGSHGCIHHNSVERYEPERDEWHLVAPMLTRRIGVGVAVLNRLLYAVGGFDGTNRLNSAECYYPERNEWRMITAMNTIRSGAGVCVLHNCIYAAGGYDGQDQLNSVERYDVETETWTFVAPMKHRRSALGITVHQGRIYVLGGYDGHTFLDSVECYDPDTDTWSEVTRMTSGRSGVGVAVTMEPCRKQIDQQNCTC
CAL PDZ FP-1: human CAL PDZ-peptide interaction inhibition | hit rate 0.02% among 330,000 | AID 504414 | purified CAL PDZ, TMR-peptide fluorescence polarization, 1 h | inhibition, % at 20 µM;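 active = highest replicate inhibition of at least 40%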;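 note: plate controls were DMSO neutral control wells for no effect and unlabeled competitor peptide control wells for full effect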
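Read-out basis: mP drop reported as inhibition | Assay system: Tagged CAL PDZ protein CerCALP, purified | Benchmarks: Unlabelled peptide for full inhibition, DMSO wells as neutral | Schedule: 1 h incubation at room temperature before polarization reading | Buffer or medium: Sodium phosphate/NaCl buffer pH 7.4 with TCEP, IgG, Thesit | Doses: Single point, 20 µM | Measured by: Fluorescence polarization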
RTF Ca sens inh: cardiac RTF calcium desensitization | P19429+P45379 | IANBD-labeled cardiac RTF, Ca2+ fluorescence | inhibition, % at 7.15 µM | hit rate 0.12% among 340,000;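 active = inhibition above the mean inhibition of all tested compounds plus 3 SD, cut at about 17% in these data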;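 note: assay run at fixed EC70 calcium of 1.6 mM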
CAL PDZ FP-2: inhibitors of human CAL PDZ peptide binding. Q9HD26. purified CAL PDZ, TMR-peptide fluorescence polarization, 1 h. inhibition, % at 24.9 µM. hit rate 0.92% among 300,000. AID 602252;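 active = mean inhibition of at least 30% with at least half of replicates also reaching 30%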;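 note: 0% = DMSO neutral control and 100% = excess unlabeled competitor peptide PRC23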
LANA DNA inh: inhibitors of KSHV LANA C-terminal domain DNA binding. MBP-C-LANA/FAM-LBS DNA binding, fluorescence polarization. inhibition, % at 9 µM. hit rate 0.078% among 340,000. AID 504423;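 active = highest replicate inhibition at or above 60% at 9 µM, even if other replicates fall short; inactive = all replicates below 60% inhibition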;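 note: 0% = neutral control wells and 100% = 4 µM acridine orange control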
* hit, by the source's call.

What do the screens show for `COc1cc2c(cc1OC)-c1cc3ccc4c(c3c[n+]1CC2)OCO4`?
RTF Ca sens act: 54*; Keap1-Nrf2 PPI: 5; CAL PDZ FP-1: 1; RTF Ca sens inh: -77; CAL PDZ FP-2: -9; LANA DNA inh: 43

How did Cn1cc(/C=C2\SC(=S)N(NC(=O)c3ccccc3)C2=O)c2ccccc21 do in these assays?
RTF Ca sens act: 70*; Keap1-Nrf2 PPI: -4; CAL PDZ FP-1: 2; RTF Ca sens inh: -62; LANA DNA inh: 0

What do the screens show for `O=C(COc1ccc(Cl)cc1)Nc1nnc(-c2ccco2)o1`?
RTF Ca sens act: 5; Keap1-Nrf2 PPI: 6; CAL PDZ FP-1: -1; RTF Ca sens inh: -14; CAL PDZ FP-2: 46*; LANA DNA inh: 3

How did Cc1ccc(OS(=O)(=O)c2ccc(N3C(=O)CCC3=O)cc2)cc1 do in these assays?
RTF Ca sens act: -5; Keap1-Nrf2 PPI: 3; CAL PDZ FP-1: -2; RTF Ca sens inh: -6; CAL PDZ FP-2: 3; LANA DNA inh: -1

What do the screens show for `CCOC(=O)c1c(C)[nH]c(C)c1C(=O)COC(=O)C1CC(=O)N(CCc2ccccc2)C1` (centres undefined)?
RTF Ca sens act: -4; Keap1-Nrf2 PPI: -2; CAL PDZ FP-1: 0; RTF Ca sens inh: 6; CAL PDZ FP-2: 36*; LANA DNA inh: -2

Results for O=C(Nc1ccccn1)Nc1ccccc1[N+](=O)[O-] ?
RTF Ca sens act: -2; Keap1-Nrf2 PPI: -1; RTF Ca sens inh: -3; CAL PDZ FP-2: active; LANA DNA inh: 1

Results for Cc1ccc(NC(=O)COC(=O)c2ccc(NC(=O)CC#N)cc2)cc1S(=O)(=O)N1CCOCC1 ?
RTF Ca sens act: -3; Keap1-Nrf2 PPI: -6; CAL PDZ FP-1: -2; RTF Ca sens inh: 3; LANA DNA inh: 3

What do the screens show for `C[C@@H]1CCC(=O)N(C[C@@H](C)CSc2ccccc2)CC1`?
RTF Ca sens act: -1; Keap1-Nrf2 PPI: 2; CAL PDZ FP-1: 0; RTF Ca sens inh: -1; CAL PDZ FP-2: -2; LANA DNA inh: 1

How did Cc1ccccc1NC(=O)CCCn1nc(C)c2c(C)n(-c3ccccc3)nc2c1=O do in these assays?
RTF Ca sens act: 4; Keap1-Nrf2 PPI: -5; CAL PDZ FP-1: -1; RTF Ca sens inh: -6; CAL PDZ FP-2: 30*; LANA DNA inh: 0

How did COc1cccc(C(N)=O)c1OC(=O)Cc1ccccc1F do in these assays?
RTF Ca sens act: -2; Keap1-Nrf2 PPI: 2; CAL PDZ FP-1: -1; RTF Ca sens inh: -8; CAL PDZ FP-2: 0; LANA DNA inh: 3

Results for Cc1c(-c2nc(-c3ccncc3)no2)cccc1[N+](=O)[O-] ?
RTF Ca sens act: 7; Keap1-Nrf2 PPI: 2; CAL PDZ FP-1: -1; RTF Ca sens inh: -4; CAL PDZ FP-2: 69*; LANA DNA inh: 1

How did CC(=O)N1Cc2ccccc2CC1C(=O)NCc1ccccc1F (centres undefined) do in these assays?
RTF Ca sens act: 0; Keap1-Nrf2 PPI: 3; CAL PDZ FP-1: -1; RTF Ca sens inh: -11; CAL PDZ FP-2: -3; LANA DNA inh: 0

Results for COc1ccc(C)cc1S(=O)(=O)N1CCCC(C(=O)NC2CC2)C1 (centres undefined) ?
RTF Ca sens act: -1; Keap1-Nrf2 PPI: -2; CAL PDZ FP-1: 0; RTF Ca sens inh: -9; CAL PDZ FP-2: 36*; LANA DNA inh: -1

Results for Cc1oc(-c2ccccc2)nc1C(=O)OCC(=O)NC(C)c1ccccc1 (centres undefined) ?
RTF Ca sens act: 0; Keap1-Nrf2 PPI: -2; CAL PDZ FP-1: -1; RTF Ca sens inh: -7; CAL PDZ FP-2: -2; LANA DNA inh: -1

How did CCN(CC)c1ccc(/C=C(/C#N)c2nc3ccc(C)cc3[nH]2)c(OC(C)C)c1 do in these assays?
RTF Ca sens act: 174*; Keap1-Nrf2 PPI: -12; CAL PDZ FP-1: -2; RTF Ca sens inh: -459; CAL PDZ FP-2: -5; LANA DNA inh: 1

How did Cc1ccc(-n2nnnc2SCC(=O)c2c(N)n(C3CC3)c(=O)[nH]c2=O)c(C)c1 do in these assays?
RTF Ca sens act: -4; Keap1-Nrf2 PPI: 1; CAL PDZ FP-1: -2; RTF Ca sens inh: -9; LANA DNA inh: -1
